# Compound activity deposited in PubChem by Sanford-Burnham Center for Chemical Genomics.
# This is a sample that favours compounds with a hit; in the whole collection about 3% have one here.
# SENP6 block: blocks the human protease SENP6; Recombinant SENP6 catalytic domain, aminoluciferin luminescence; inhibition, % at 10 µM; hit rate 1.8% among 330,000; AID 2599;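 active = inhibition above about 50% at the single tested dose, limit read from the data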;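 also: plate controls were DMSO wells with enzyme for no effect and DMSO wells lacking enzyme for full effect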
# Target sequence (Q9GZR1 628-1112 limits assumed): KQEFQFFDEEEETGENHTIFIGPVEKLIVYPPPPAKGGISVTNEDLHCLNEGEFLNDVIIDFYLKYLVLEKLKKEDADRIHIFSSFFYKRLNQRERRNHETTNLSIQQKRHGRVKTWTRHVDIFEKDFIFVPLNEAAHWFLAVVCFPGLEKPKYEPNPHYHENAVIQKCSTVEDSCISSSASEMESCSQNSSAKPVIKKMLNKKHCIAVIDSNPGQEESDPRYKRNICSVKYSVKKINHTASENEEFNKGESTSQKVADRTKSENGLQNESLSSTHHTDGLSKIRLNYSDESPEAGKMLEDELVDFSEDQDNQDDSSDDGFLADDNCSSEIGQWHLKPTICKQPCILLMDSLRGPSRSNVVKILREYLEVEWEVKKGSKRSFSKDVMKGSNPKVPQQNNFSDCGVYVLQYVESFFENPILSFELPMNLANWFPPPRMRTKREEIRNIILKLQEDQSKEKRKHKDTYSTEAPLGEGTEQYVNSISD
# UBC13 inh: inhibitors of human UBC13 polyubiquitin chain formation; TR-FRET; inhibition, % at 20 µM; hit rate 0.47% among 330,000; P61088; in the data active = inhibition above about 45%, passing the limit was not always enough
# Target sequence (P61088 whole entry, looked up): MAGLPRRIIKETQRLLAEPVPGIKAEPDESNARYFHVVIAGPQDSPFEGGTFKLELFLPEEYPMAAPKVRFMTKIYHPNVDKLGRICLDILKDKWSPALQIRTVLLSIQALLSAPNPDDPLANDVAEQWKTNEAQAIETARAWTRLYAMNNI
# SENP8 block-1: inhibitors of human SENP8 protease. Q96LD8. recombinant SENP8, Nedd8 substrate fluorescence. inhibition, % at 20 µM. hit rate 0.64% among 360,000. AID 602440; in the data active = inhibition mostly above about 40%, no sharp cut-off; inactive = mostly below about 27%
# Apaf1 inhib: blocks human Apaf-1 apoptosome activity; reconstituted apoptosome caspase-3 activity, DEVD-Rh110 fluorescence; inhibition, % at 20 µM; hit rate 0.71% among 330,000; active = inhibition of at least 40% at 20 µM;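 also: plate controls were DMSO wells for no effect and DEVD-CHO caspase inhibitor wells for full effect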
#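 System: reconstituted apoptosome with Apaf-1, cytochrome c, caspase-9, procaspase-3, dATP; Signal: Rh110 fluorescence intensity; Schedule: 30 min compound preincubation, 50 min activation, room temperature; Reagent: cytochrome c trigger plus (Z-DEVD)2-Rh110 caspase-3 substrate.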
# SENP7 inh: blocks the human protease SENP7; Q9BQF6; recombinant SENP7, Z-RLRGG-aminoluciferin luminescence, 40 min; inhibition, % at 5 µM; hit rate 1.5% among 330,000; AID 434973;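 active = inhibition above about 50% at the single test dose, limit read from the data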;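 also: plate controls were DMSO with enzyme for no effect and no enzyme buffer wells for full effect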
# SENP8 block-2: inhibitors of human SENP8 protease. AID 2540. inhibition, % at 10 µM. hit rate 1.2% among 330,000. purified SENP8, Z-RLRGG-aminoluciferin cleavage, luminescence; in the data active = inhibition above about 50%
# SENP8 conf: human SENP8 inhibition, confirmed; shares compounds with SENP7 inh; Recombinant SENP8, Z-RLRGG-aminoluciferin luminescence, 60 min; inhibition, % at 12.5 µM; hit rate 40% among 6,200; AID 488912;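 active = mean inhibition across replicates above about 50%, limit read from the data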
# SENP6 conf: confirmation of human SENP6 protease inhibitors; shares compounds with SENP7 inh; hit rate 58% among 6,200; inhibition, % at 12.5 µM; recombinant SENP6, Z-RLRGG-aminoluciferin luminescence
# SENP7 confirm: confirmation of human SENP7 protease inhibitors; inhibition, % at 12.5 µM; recombinant SENP7, Z-RLRGG-aminoluciferin luminescence, 40 min; hit rate 69% among 6,200; shares compounds with SENP7 inh
# Casp3 select: inhibits human caspase-3 in SENP selectivity test; shares compounds with SENP7 inh; purified caspase-3, Z-DEVD-aminoluciferin luminescence, 60 min; inhibition, % at 12.5 µM; hit rate 60% among 6,200;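 active = mean inhibition above about 50%, limit read from the data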;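 also: plate controls were enzyme with DMSO for no effect and wells without caspase-3 for full effect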
# Luc interf: luminescence interference (SENP counter-screen); shares compounds with SENP7 inh; Pre-incubated SENP8/Z-RLRGG-aminoluciferin, luciferase luminescence interference; inhibition, % at 12.5 µM; hit rate 39% among 6,200; AID 488919;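 active = mean inhibition above about 50% when retested at one dose, limit read from the data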;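 also: plate controls were DMSO wells with completed reaction for no effect and substrate without enzyme for full effect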
# * hit, by the source's call; nt = no result shown.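 The calls were made as follows, unless noted: active = mean inhibition above about 50% in the one-dose retest (limit read from the data); inactive = the rest.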
SMILES,SENP6 block,UBC13 inh,SENP8 block-1,Apaf1 inhib,SENP7 inh,SENP8 block-2,SENP8 conf,SENP6 conf,SENP7 confirm,Casp3 select,Luc interf
O=Cc1cccc(OCc2cccc3ccccc23)c1,-3.9,2.3,3.4,13.2,-10.9,-6.0,nt,nt,nt,nt,nt
CCn1c(SCC(=O)Nc2nccs2)nnc1-c1ccccc1,-11.6,-3.6,11.8,-12.3,8.5,3.4,nt,nt,nt,nt,nt
CN1CCN(CCCNC(=O)c2ccc(/C=C3\Sc4ccccc4N(Cc4ccc(F)cc4)C3=O)cc2)CC1,nt,nt,-26.4,nt,nt,nt,nt,nt,nt,nt,nt
O=C(O)COn1c(-c2ccccc2)nc2ccc([N+](=O)[O-])cc21,82.1*,-10.7,4.0,8.6,88.1*,70.2*,1.3,0.5,33.3,52.9*,55.8*
Cc1ccc(NC(=O)c2sc3ccccc3c2Cl)nc1,72.5*,8.6,3.8,-10.8,92.9*,62.9*,3.4,1.8,-0.3,7.5,-2.1
COC(=O)C[C@H]1c2cc(F)ccc2S(=O)(=O)N1C(C)C,-13.2,3.7,6.5,-5.3,1.0,3.4,nt,nt,nt,nt,nt
Cc1oc2ccc(OCc3ccccc3F)cc2c1C(=O)O,76.7*,1.2,12.6,-5.4,24.2,53.2*,60.9*,57.1*,83.1*,73.5*,69.0*
COc1cccc(C(=O)Nc2ccc(-c3nnc(-c4ccco4)o3)cc2)c1,5.2,9.7,-231.4,-3.3,4.6,-7.5,nt,nt,nt,nt,nt
Cc1cccc(C(=O)Oc2ccc(/C=N/O)cc2)c1,76.2*,1.8,5.0,5.0,2.9,69.1*,76.6*,73.0*,88.6*,73.9*,73.0*
CC(Sc1nnc(-c2ccccc2F)o1)C(=O)Nc1ccc(N2CCOCC2)cc1 (centres undefined),-18.8,-3.7,-6.5,7.2,-11.3,-11.4,nt,nt,nt,nt,nt
COc1ccc(C(=O)N2CCOC2CNC(=O)C(=O)NCCc2ccc(OC)c(OC)c2)cc1 (centres undefined),-1.6,-6.1,4.0,1.9,11.2,-6.1,nt,nt,nt,nt,nt
CCC1(c2ccccc2)NC(=O)N(CC(=O)NCC2COc3ccccc3O2)C1=O (centres undefined),-1.1,1.2,3.6,1.7,-3.2,-1.7,nt,nt,nt,nt,nt
Cc1cc(C)cc(C(=O)Nc2nc3ccccc3[nH]2)c1,2.3,2.9,-2.5,14.4,-11.1,-24.2,nt,nt,nt,nt,nt
COC(=O)c1ccc(-c2nc3ccc(C)cc3o2)cc1,-19.3,11.4,-293.3,6.2,70.0*,24.8,31.2,31.2,36.2,47.5,16.5
COc1ccc(C(=O)CC(=O)C(=O)Nc2cc(OC)ccc2OC)cc1,-16.0,-29.0,21.7,6.2,-5.6,-1.1,nt,nt,nt,nt,nt
COc1cccc(-c2nnc(-c3ccccc3[N+](=O)[O-])o2)c1,30.6,2.6,12.8,-14.3,50.0*,24.5,19.0,29.8,66.9*,47.8,30.8
COc1ccc(-c2coc3cc(OC)ccc3c2=O)cc1,nt,nt,-49.3,nt,nt,nt,nt,nt,nt,nt,nt
Cc1cccc(Nc2nc(-c3ccc(O)c(O)c3)cs2)n1,64.7*,7.5,13.2,12.1,-13.7,38.4,47.3,49.2,71.1*,13.2,67.4*
COc1cc2nc(Nc3ccc(F)cc3)nc(N)c2cc1OC,63.3*,19.4,-320.9,16.9,67.2*,50.6*,65.5*,63.0*,89.5*,60.9*,70.4*
COc1ccc(NC(=O)c2cccc(Oc3ccccc3)c2)cn1,71.5*,-4.6,11.6,12.9,61.6*,49.8,52.1*,52.0*,83.4*,45.4,41.0
O=C(Nc1ccc(-c2nnc(-c3ccccc3)o2)cc1)C(F)(F)F,76.3*,6.1,-196.2,-8.8,91.0*,65.9*,-6.7,-3.3,-5.2,-4.0,-15.9
COc1cc2c(C#N)c(N3CCOCC3)nc(N)c2c(N)n1,5.0,8.7,-399.2,5.0,21.1,-1.2,nt,nt,nt,nt,nt
C#CCOCCOCCOCCNc1nc(N2CCOCC2)nc(N2CCN(C(=O)[C@H](CCCCN)n3cc(CCCC)nn3)CC2)n1,nt,nt,15.8,nt,nt,nt,nt,nt,nt,nt,nt
Fc1cccc(NC(=S)N2CCc3ccccc32)c1,56.9*,-1.6,5.8,4.1,2.2,9.7,11.7,2.1,10.1,3.4,16.9
Cc1ccc2c(c1)COc1c3ccc(C(=O)O)cc3nn1-2,95.3*,-0.1,-68.0,0.9,99.7*,94.9*,96.0*,96.2*,101.0*,96.9*,95.2*
SMILES,SENP6 block,UBC13 inh,SENP8 block-1,Apaf1 inhib,SENP7 inh,SENP8 block-2,SENP8 conf,SENP6 conf,SENP7 confirm,Casp3 select,Luc interf
Clc1ccc2oc(-c3ccccc3)nc2c1,-43.3,2.3,8.2,7.2,82.9*,63.3*,10.4,54.9*,91.3*,26.3,1.5
Cn1ccs/c1=N\C(=O)Nc1cccc(Cl)c1,69.8*,7.8,7.2,-9.2,73.0*,51.6*,17.4,16.8,66.8*,45.1,51.3*
Cc1ccc(-c2cc(C(=O)N/N=C/c3ccccc3O)n[nH]2)o1,66.6*,3.6,6.1,7.3,51.8*,48.9,-0.8,-2.9,85.9*,53.2*,29.9
O=C(NCc1ccccc1)c1nc(S(=O)(=O)Cc2ccccc2)ncc1Cl,-18.6,14.9,10.4,-0.4,-11.9,-15.7,nt,nt,nt,nt,nt
CC(C)[C@H](NS(=O)(=O)c1ccccc1)C(=O)OCC(=O)NC(=O)c1cccn1C,60.0*,-1.3,2.9,-2.6,11.3,27.2,47.0,38.4,68.0*,61.0*,8.7
C(=N\Nc1nncc2ccccc12)/c1ccccc1,33.3,8.0,-28.2,-5.7,29.9,23.7,nt,nt,nt,nt,nt
Cc1ccc(Nc2c([N+](=O)[O-])ccc3nonc23)c(C)c1,-14.2,-37.5,24.3,10.6,6.2,5.8,nt,nt,nt,nt,nt
COc1ccc(/C=C2\SC(=S)N(CCCC(=O)N3CCOCC3)C2=O)cc1OC,-8.5,-13.8,28.1,5.6,-4.7,-10.9,nt,nt,nt,nt,nt
Cc1cccc2cc3c(N)c(C(=O)N4CCc5ccccc54)sc3nc12,10.8,-5.0,-11.9,12.2,5.0,1.8,nt,nt,nt,nt,nt
Fc1cccc(F)c1/C=N/Nc1ccccn1,36.1,-3.9,13.3,4.9,26.1,22.6,nt,nt,nt,nt,nt
